pEC50: −log10 of the molar value.
Assays:
Homo sapiens [1] = species: Homo sapiens; experiment: Binding affinity to human telomeric G-quadraflex assessed as thermal stability at 1 uM by FRET assay
Procedure, shortened: (§1)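 Human telomeric (GGGTTA)4 oligonucleotide labelled with fluorescein at the 5'-end and MethylRed quencher at the 3'-end, folded into an intramolecular G-quadruplex in 50 mM potassium phosphate buffer, pH 7.4. Fluorescence melting was run on a Roche Light Cycler (excitation 488 nm, emission 520 nm) without and with ligand. Stabilisation was taken as the increase in melting temperature.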

[2] = Inhibition of human telomerase in JR8 cells by TRAP assay; type: cell-based
Procedure, shortened: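 Modified TRAP assay. Telomerase source was supernatant of JR8 cell lysate (13000 rpm, 30 min, 4 °C). The 50 µl reaction held 50 µM dNTPs, 0.2 µg labelled TS, 0.1 µg ACX return primer, 500 ng protein extract, 2 U Taq and a TSNT internal control with NT primer, with or without drug at increasing concentrations. Telomerase was inactivated at 85 °C for 5 min. PCR ran 25 cycles (94/65/72 °C, 30 s each). Products were resolved on a 2% agarose gel and stained with ethidium bromide.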

Homo sapiens [3] = species: Homo sapiens; experiment: Binding affinity to human telomeric G-quadraflex assessed as thermal stability at 10 uM by FRET assay; procedure, shortened: as §1

SMILES	ΔTm (Homo sapiens [1]) [°C]	pEC50 [2]	ΔTm (Homo sapiens [3]) [°C]
O=C(CCN1CCCC1)Nc1ccc2c(c1)C(=O)c1ccc(NC(=O)CCN3CCCC3)cc1C2=O	5.9	5.60	19.2
NCCNC(=O)c1ccc2c(c1)C(=O)c1ccc(C(=O)NCCN)cc1C2=O	2	5.28	10
NCCC(=O)Nc1ccc2c(c1)C(=O)c1ccc(NC(=O)CCN)cc1C2=O	9.1	5.92	18.1
O=C(NCCN1CCCC1)c1ccc2c(c1)C(=O)c1ccc(C(=O)NCCN3CCCC3)cc1C2=O	1.8	4.98	10.8
NCCC(=O)Nc1ccc2c(c1)C(=O)c1cc(NC(=O)CCN)ccc1C2=O	11.3	5.92	27.3
NCCNC(=O)c1ccc2c(c1)C(=O)c1cc(C(=O)NCCN)ccc1C2=O	3.3	4.84	12.9

— ChEMBL document CHEMBL1143869, “Amide bond direction modulates G-quadruplex recognition and telomerase inhibition by 2,6 and 2,7 bis-substituted anthracenedione derivatives” (Bioorg Med Chem, 2008)
